The record followed here is ChEMBL document CHEMBL4400565, “Discovery of Irreversible p97 Inhibitors” (J Med Chem, 2019).

Active and inactive are the calls of the source. The rule behind the calls is not given here. Where a SMILES comes first, the peptide text is derived from it. [ ]: non-standard residue; d: D form. The star is where a group is joined. Nva = CCC[C@H](N)C(=O)O; Cbz = O=C(OCc1ccccc1)* A value given as a limit tells only on which side of the number the result lay.

Data set [1] relates to Proteasome. The experiment in a line: Irreversible inhibition of proteasome in human HEK293T cells based Ubv-GFP cells assessed as increase Ub-v-GFP accumulation at 20 uM after 4 hrs by Western blot analysis. The essentials:
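Ub-v-GFP reporter cells (HEK293T-based, stably expressing this short-lived proteasome substrate) seeded at 3 × 10⁵ per well on poly-D-lysine, grown overnight, then exposed to MG132 for 4 h at 37 °C. Whole-cell extracts in Laemmli buffer were run on SDS-PAGE and immunoblotted for Ub-v-GFP, with anti-p97 as loading control.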
Background: A western blot detects proteins with antibodies after separation by electrophoresis.

Data set [2] concerns Proteasome. The experiment in a line: Irreversible inhibition of proteasome in human HEK293T cells based Ubv-GFP cells assessed as increase Ub-v-GFP accumulation at 20 uM incubated for 1 hr followed by culturing in drug-free medium for additional 3 hrs by Western blot analysis.
Data set [3] concerns Transitional endoplasmic reticulum ATPase (Homo sapiens), P55072 [UNDEFINED MUTATION]. The data set can be described thus: Reversible inhibition of His-tagged p97 C552A mutant (unknown origin) using PNP as substrate assessed as activity recovered at 3200 nM after 2 hrs by dialysis relative to control. Further details: scale not given: the % may be the effect or the level left.

In data set [4] the target is T1, Transitional endoplasmic reticulum ATPase (Homo sapiens, UniProt P55072). The experiment in a line: Reversible inhibition of His-tagged p97 (unknown origin) using PNP as substrate assessed as activity recovered at 3200 nM after 2 hrs by dialysis relative to control. Further details: scale not given: the % may be the effect or the level left.
Target sequence in this assay (P55072 2-806 limits assumed): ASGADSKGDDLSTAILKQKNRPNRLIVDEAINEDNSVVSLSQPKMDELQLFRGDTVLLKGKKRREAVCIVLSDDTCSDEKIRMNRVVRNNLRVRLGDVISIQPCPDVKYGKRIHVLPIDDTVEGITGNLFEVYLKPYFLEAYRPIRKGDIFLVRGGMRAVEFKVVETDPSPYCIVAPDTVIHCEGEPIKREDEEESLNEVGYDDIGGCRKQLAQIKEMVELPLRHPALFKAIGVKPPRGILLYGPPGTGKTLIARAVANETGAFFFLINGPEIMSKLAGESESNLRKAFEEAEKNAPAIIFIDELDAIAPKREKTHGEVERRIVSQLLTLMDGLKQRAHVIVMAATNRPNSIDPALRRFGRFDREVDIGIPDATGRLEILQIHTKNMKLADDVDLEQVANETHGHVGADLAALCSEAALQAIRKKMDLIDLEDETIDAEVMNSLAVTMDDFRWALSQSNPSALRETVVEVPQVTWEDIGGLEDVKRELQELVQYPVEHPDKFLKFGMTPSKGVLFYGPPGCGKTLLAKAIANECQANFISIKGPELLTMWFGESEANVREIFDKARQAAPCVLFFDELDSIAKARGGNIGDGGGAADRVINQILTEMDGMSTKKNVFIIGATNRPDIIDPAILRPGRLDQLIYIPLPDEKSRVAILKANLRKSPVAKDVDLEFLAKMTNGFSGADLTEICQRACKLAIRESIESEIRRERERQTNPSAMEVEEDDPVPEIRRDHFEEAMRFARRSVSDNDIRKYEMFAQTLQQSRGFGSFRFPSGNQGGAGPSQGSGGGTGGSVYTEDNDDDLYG
The target of data set [5] is T1, Transitional endoplasmic reticulum ATPase. The experiment in a line: Inhibition of His-tagged p97 (unknown origin) in presence of ATP and PNP by UV-transparent microplate assay. As to conditions: read-out: Ki(app).
Target sequence in this assay (P55072 whole entry): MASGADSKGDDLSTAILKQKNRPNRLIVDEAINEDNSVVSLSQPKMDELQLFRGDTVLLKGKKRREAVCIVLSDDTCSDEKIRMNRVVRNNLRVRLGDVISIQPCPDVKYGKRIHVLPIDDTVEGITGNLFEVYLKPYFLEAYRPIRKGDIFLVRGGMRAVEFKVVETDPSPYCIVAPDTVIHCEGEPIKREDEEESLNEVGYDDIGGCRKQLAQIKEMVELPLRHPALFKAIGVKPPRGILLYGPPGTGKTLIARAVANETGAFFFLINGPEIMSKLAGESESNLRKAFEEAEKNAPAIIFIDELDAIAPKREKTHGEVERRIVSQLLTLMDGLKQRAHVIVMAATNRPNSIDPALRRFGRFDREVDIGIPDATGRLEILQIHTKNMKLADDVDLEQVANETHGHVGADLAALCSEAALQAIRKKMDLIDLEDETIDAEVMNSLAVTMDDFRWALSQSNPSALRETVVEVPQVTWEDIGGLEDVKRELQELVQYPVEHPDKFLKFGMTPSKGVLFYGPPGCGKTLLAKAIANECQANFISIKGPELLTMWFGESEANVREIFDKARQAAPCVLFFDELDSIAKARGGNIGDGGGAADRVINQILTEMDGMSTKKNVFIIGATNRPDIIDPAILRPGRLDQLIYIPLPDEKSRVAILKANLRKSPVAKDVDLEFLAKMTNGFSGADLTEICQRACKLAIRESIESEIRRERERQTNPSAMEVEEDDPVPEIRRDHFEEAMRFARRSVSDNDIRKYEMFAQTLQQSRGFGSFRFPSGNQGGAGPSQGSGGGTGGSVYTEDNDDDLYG
For data set [6] the target is unchanged. The experiment in a line: Inhibition of p97 ATPase activity in human HEK293T cells based Ubv-GFP cells assessed as increase Ub-v-GFP accumulation at 2 uM after 4 hrs by Western blot analysis. In kind it is cell-based. The essentials:
(§1)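 Ub-v-GFP reporter cells (HEK293T-based, 3 × 10⁵) seeded on poly-D-lysine-coated wells and grown overnight. Inhibitor added at 2 μM and kept 4 h at 37 °C (scheme A), or removed after 1 h, cells washed once with PBS, then 3 h in drug-free medium (scheme B). Whole-cell Laemmli extracts immunoblotted for Ub-v-GFP, with anti-p97 as loading control.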
Target sequence in this assay (P55072 2-806 limits assumed): as the sequence (P55072 2-806 limits assumed) above

The subject of the next data set is MIA PaCa-2. The experiment in a line: Antiproliferative activity against human MIAPaCa2 cells. In kind it is functional, cell-based.
Data set [7] deals with T1, Transitional endoplasmic reticulum ATPase. The data set can be described thus: Inhibition of p97 in human A373 cells co-expressing US11 and HA-tagged MCH class 1 heavy chain H2A assessed as MHC class 1 heavy chain accumulation at 2 uM after 1 hr by Western blot analysis. In kind it is cell-based.
Target sequence in this assay (P55072 2-806 limits assumed): as above
For data set [8], the system named is Proteasome. The data set can be described thus: Inhibition of proteasome in human HEK293T cells stably expressing YFP delSS TCRalpha assessed as reduction in deltaSS TCRalpha-YFP degradation at 2 uM MG132 incubated overnight by Western blot analysis.
Data set [9] addresses T1, Transitional endoplasmic reticulum ATPase. The experiment in a line: Reversible inhibition of p97 in human A373 cells co-expressing US11 and HA-tagged MCH class 1 heavy chain H2A assessed as half life for MHC class 1 heavy chain degradation at 2 uM incubated for 1 hr followed by further incubation in drug-free medium in presence of cycloheximide by Western blot analysis. Format: cell-based. The essentials: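 They were then moved to inhibitor-free medium containing cycloheximide (50 μg/mL) and sampled at set time points. Lysates were immunoblotted for heavy chain turnover.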
Target sequence in this assay (P55072 2-806 limits assumed): as above

Data set [10] has the same target. The data set can be described thus: Irreversible inhibition of p97 ATPase activity in human HEK293T cells based Ubv-GFP cells assessed as increase Ub-v-GFP accumulation at 2 uM incubated for 4 hrs by Western blot analysis. In kind it is cell-based. The essentials: as §1
Target sequence in this assay (P55072 2-806 limits assumed): as above
Data set [11] has as its system Proteasome. The data set can be described thus: Irreversible inhibition of proteasome in human A373 cells co-expressing US11 and HA-tagged MCH class 1 heavy chain H2A assessed as MHC class 1 heavy chain degradation at 20 uM incubated for 1 hr followed by further incubation in drug-free medium in presence of cycloheximide by Western blot analysis.
Data set [12] has as its system Proteasome. The data set can be described thus: Inhibition of proteasome in human HEK293T cells stably expressing YFP delSS TCRalpha assessed as reduction in deltaSS TCRalpha-YFP degradation at 10 uM MG132 incubated overnight by Western blot analysis.
In data set [13] the test system is Proteasome. The experiment in a line: Inhibition of proteasome in human HEK293T cells based Ubv-GFP cells assessed as increase Ub-v-GFP accumulation at 20 uM after 4 hrs by Western blot analysis.
Data set [14] can be described thus: GSH reactivity in PBS buffer assessed as GSH adduct formation at 1 uM after presence of GSH by LC-MS/MS analysis. In kind it is physicochemical. A digest of the protocol: (§2)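 Compound at 1 μM incubated at 37 °C with 5 mM GSH plus a stable internal standard in 0.1 M potassium phosphate, pH 7.4, 10% acetonitrile. Reaction started by GSH addition. GSH conjugate formation checked at the end of incubation.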

Data set [15] is described as follows: GSH reactivity in PBS buffer assessed as half life at 1 uM after presence of GSH by LC-MS/MS analysis. In kind it is physicochemical. As to conditions: PBS buffer with GSH. A digest of the protocol: as §2
Data set [16] concerns the target T1, Transitional endoplasmic reticulum ATPase. The experiment in a line: Irreversible inhibition of His-tagged p97 (unknown origin) using PNP as substrate assessed as activity recovered at 780 nM after 2 hrs by dialysis relative to control. The arrangement: scale not given: the % may be the effect or the level left.
Target sequence in this assay (P55072 2-806 limits assumed): as above
The species named for the next data set is Homo sapiens. The data set can be described thus: Irreversible inhibition of His-tagged p97 delta N mutant (unknown origin) using PNP as substrate assessed as activity recovered at 780 nM after 2 hrs by dialysis relative to control. Further details: scale not given: the % may be the effect or the level left.
Data set [17] addresses T1, Transitional endoplasmic reticulum ATPase. The data set can be described thus: Irreversible inhibition of p97 in human A373 cells co-expressing US11 and HA-tagged MCH class 1 heavy chain H2A assessed as MHC class 1 heavy chain degradation at 2 uM incubated for 1 hr followed by further incubation in drug-free medium in presence of cycloheximide by Western blot analysis.
Data set [18] shares this target. The data set can be described thus: Noncompetitive inhibition of p97 (unknown origin) using increasing concentration of ATP preincubated for 10 mins followed by ATP addition and measured after 2 hrs by UV-based two-step endpoint assay.
For data set [19] the target is unchanged. The data set can be described thus: Irreversible inhibition of p97 ATPase activity in human HEK293T cells based Ubv-GFP cells assessed as increase Ub-v-GFP accumulation at 2 uM incubated for 1 hr followed by culturing in drug-free medium for additional 3 hrs by Western blot analysis. Format: cell-based. The essentials: as §1
In data set [20] the test system is Transitional endoplasmic reticulum ATPase (Homo sapiens), P55072 [UNDEFINED MUTATION]. The experiment in a line: Irreversible inhibition of His-tagged p97 C552A mutant (unknown origin) using PNP as substrate assessed as activity recovered at 780 nM after 2 hrs by dialysis relative to control. Further details: scale not given: the % may be the effect or the level left.

Transitional endoplasmic reticulum ATPase (Homo sapiens), P55072 [UNDEFINED MUTATION], sequence (P55072 whole entry, looked up, stated change not applied): as the sequence (P55072 whole entry) above

With `CCC[C@@H](C=O)NC(=O)[C@H](CC(C)C)NC(=O)[C@H](CC(C)C)NC(=O)OCc1ccccc1` (Cbz-Leu-Leu-[Nva]-aldehyde), the inhibition result in the data set with Proteasome [1] and with Proteasome [2] was “Active” throughout.
For `COc1cccc2c(NCc3ccccc3)nc(-n3c(N)nc4ccccc43)nc12`, the Activity in [3] came to 100%; in data set [4] it was 82%.
In general, EC50 refers to the concentration that produces a half-maximal response. With `C#CCCNC(=O)c1cccc2c1cc(C)n2-c1nc2c(c(NCc3ccccc3)n1)CCCC2`, in data set [5], the Ki stood at 24.5 nM. The inhibition result in data set [6] is “Active”. This molecule also came in with an EC50 in the data set on MIA PaCa-2 of 1410 nM.
Take `Cc1cc(OCc2nnc(SC3CCCC3)n2-c2cccnc2)ccc1-c1ccc(S(C)(=O)=O)cc1`: the inhibition entry in [7] is “Active”. Besides, the inhibition result in the data set with Proteasome [8] was “inactive”. In addition, the T1/2 in data set [9] is under 1 h.
On to `C#CCNC(=O)c1cccc2c1cc(C)n2-c1nc2c(c(NCc3ccccc3)n1)COCC2`, for which the inhibition result in data set [10] and in data set [6] was “Active” each time. The Ki in data set [5] turned out to be 18.6 nM. Further, the midpoint of the response with MIA PaCa-2, the EC50, lay at 1080 nM.
`CC(C)C[C@@H](C=O)NC(=O)[C@H](CC(C)C)NC(=O)[C@H](CC(C)C)NC(=O)OCc1ccccc1` (Cbz-Leu-Leu-Leu-aldehyde): the inhibition result in the data set on Proteasome [11], in the data set with Proteasome [12] and in the data set on Proteasome [13] was “Active” each time.
A word on the half-life: it is how long it takes for the measured level to halve. With `CC#CCNC(=O)c1cccc2c1cc(C)n2-c1nc2c(c(NCc3ccccc3)n1)CCCC2`, the Activity result in data set [14] was “Not Active”. In addition, the inhibition entry in data set [10] and in data set [6] was “Active” throughout. The Ki in [5] is 37.3 nM. In the data set with MIA PaCa-2, this molecule came in with a half-maximal effective concentration (EC50) of 723 nM. The half-life at 1 µM in data set [15] is over 24 h.
Consider `CCC#CC(=O)Nc1cccc2c1cc(C)n2-c1nc2c(c(NCc3ccccc3)n1)CCCC2`, for which the Ki in [5] is 43 nM. For the same molecule, the inhibition result in data set [6] is “Active”. In the data set on MIA PaCa-2, this molecule returned an EC50 of 463 nM.
As to `Cc1cc2c(C(=O)NCCC#N)cccc2n1-c1nc2c(c(NCc3ccccc3)n1)CCCC2`, the Ki in data set [5] came out at 24.1 nM. In addition, the inhibition result in data set [6] is “Active”. For the same molecule, the EC50 in the data set on MIA PaCa-2 is 517 nM.
Take `C#CC(=O)Nc1cccc2c1cc(C)n2-c1nc2c(c(NCc3ccccc3)n1)CCCC2`: the Ki in data set [5] was found to be 37.9 nM. The EC50 with MIA PaCa-2 came to 131 nM.
With `CCCNC(=O)c1cccc2c1cc(C)n2-c1nc2c(c(NCc3ccccc3)n1)CCCC2`, in [5], the Ki amounted to 40.8 nM. In the data set on MIA PaCa-2, this molecule had an EC50 of 608 nM.
Regarding `CCCC#CC(=O)Nc1cccc2c1cc(C)n2-c1nc2c(c(NCc3ccccc3)n1)CCCC2`, the Ki in data set [5] is 26.9 nM. For the same molecule, the inhibition entry in data set [6] is “Active”. This molecule gave a 50% effective concentration (EC50) in the data set on MIA PaCa-2 of 1570 nM.
With `C=CC(=O)Nc1cccc2c1cc(C)n2-c1nc2c(c(NCc3ccccc3)n1)COCC2`, the Ki in data set [5] is 26.6 nM. Besides, the concentration for a half-maximal effect (EC50) in the data set on MIA PaCa-2 was determined as 880 nM.
For `CC#CC(=O)Nc1cccc2c1cc(C)n2-c1nc2c(c(NCc3ccccc3)n1)CCCC2`, the inhibition result in data set [7], in [10], in data set [6], in [17], in data set [18] and in [19] was “Active” throughout. Also, the Ki in [5] came to 33.2 nM. The Activity in data set [16] is 3%; in the data set filed under Homo sapiens, 0%; in data set [20] it was 6%. For the same molecule, the concentration for a half-maximal effect (EC50) in the data set on MIA PaCa-2 was 436 nM. Further, in the data set with Proteasome [8], the inhibition entry was “inactive”.
Take `Cc1cc2c(C(=O)NCC#N)cccc2n1-c1nc2c(c(NCc3ccccc3)n1)CCCC2`: the Ki in [5] was 28.1 nM. Moreover, the inhibition entry in data set [6] was “Active”. In the data set with MIA PaCa-2, this molecule showed a half-maximal effective concentration (EC50) of 468 nM.
Take `CC#CCNC(=O)c1cccc2c1cc(C)n2-c1nc2c(c(NCc3ccccc3)n1)COCC2`: the Activity entry in data set [14] is reported as “Not Active”. Further, the inhibition entry in [10] and in [6] was “Active” in each case. For the same molecule, in [5], the Ki came out at 42.4 nM. The molecule further had a concentration for a half-maximal effect (EC50) with MIA PaCa-2 of 524 nM. Moreover, the half-life at 1 µM in data set [15] is over 24 h.
Turning to `CC#CC(=O)Nc1cccc2c1cc(C)n2-c1nc2c(c(NCc3ccccc3)n1)COCC2`, the Ki in data set [5] came out at 32.3 nM. This molecule also had an EC50 in the data set on MIA PaCa-2 of 600 nM.
As for `C#CC(=O)Nc1cccc2c1cc(C)n2-c1nc2c(c(NCc3ccccc3)n1)COCC2`, the Ki in data set [5] worked out at 32.8 nM. This molecule also gave an EC50 in the data set with MIA PaCa-2 of 78.7 nM.
With `C#CCNC(=O)c1cccc2c1cc(C)n2-c1nc2c(c(NCc3ccccc3)n1)CCCC2`, the inhibition result in data set [10] and in [6] was “Active” throughout. Moreover, the Ki in data set [5] was determined as 30.6 nM. Further, it took 470 nM to reach a half-maximal effect in the data set with MIA PaCa-2 (EC50).
As for `CCC(=O)Nc1cccc2c1cc(C)n2-c1nc2c(c(NCc3ccccc3)n1)CCCC2`, the Ki in [5] was found to be 20.8 nM. In addition, the inhibition entry in data set [6] was “Active”. The same molecule gave an EC50 with MIA PaCa-2 of 1010 nM.
The like results for `Cc1cc2c(C(N)=O)cccc2n1-c1nc2c(c(NCc3ccccc3)n1)CCCC2` were, in that order, 28.6 nM, “Active” and 128 nM.
